Source: PubChem BioAssay
Cneo AK release: causes C. neoformans cell lysis; adenylate kinase release luminescence, 4 h; normalised: neutral wells 0, clomiphene wells 100; lysis activity, % at 15 µM; actives 0.2% (n = 360,000);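 active means mean lysis activity across replicates of at least 80%, whatever share of replicates individually reach that level; inactive means mean lysis activity below 80%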
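Test system: log-phase Cryptococcus neoformans yeast cells. Input: 5 × 10^6 yeast cells/mL. Medium: fresh YPD growth medium. Doses: single dose. Incubation: static 4 h at 37 °C with compound, 1 h detection. Measured by: luminescent adenylate kinase detection reagent. Read-out: signal increase indicating cell lysis. Benchmarks: Clomiphene.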
CaV13 ICDI inh: Disruptors of the CACNA1D IQ motif to Ca2+-dependent inactivation inhibitor domain association, primary screening, Förster resonance energy transfer in intact living …; HEK cells, CFP/YFP FRET ICDI-IQ, plate reader, 10 min; percent FRET-ratio fall versus neutral wells; inhibition, % at 12.3 µM; actives 0.098% (n = 340,000); AID 743397;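 active means mean replicate inhibition of at least 30% and at least 1% of replicates passing that level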;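 further: 0% = median of the neutral control wells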
CFTR F508del cor: correctors of CFTR F508del function in bronchial epithelial cells; CFBE cells, YFP halide quenching; stimulated with forskolin plus potentiator P3; % fluorescence drop versus neutral controls; actives 0.36% (n = 350,000); AID 720511; activity (quench increase), % at 7.58 µM;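 active means mean added fluorescence quench of at least 8% versus neutral control, with both replicates also reaching 8%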;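 further: cells transiently co-express mutant CFTR-F508del with the halide-sensitive YFP; corrector assay measuring rescue of mutant channel to the surface after 24 h compound exposure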
rRNA inh HTS: selective bacterial rRNA inhibition in E. coli; GFP signal change (wild-type ribosome), % (no concentration beside the values); E. coli WT GFP vs humanized-ribosome RFP mutants, fluorescence, 24 h; active compounds read low; DMSO median 0, no signal -100; actives 1.6% (n = 350,000);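 active means significant combined selectivity score with lowered wild-type GFP, culture density cut under 30%, mutant RFP and density less affected; inactive means any of these conditions unmet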
* hit, by the source's call; / = not tested or not shown. Rows were chosen to be rich in hits. Some 1.7% of all compounds tested hit in one or more screens of this group.

SMILES | Cneo AK release | CaV13 ICDI inh | CFTR F508del cor | rRNA inh HTS
CCCCNC(=S)N/N=C/c1ccc(C#N)cc1 | 86* | -2 | -2 | -40
C[C@@H]1CN([C@H](C)CO)C(=O)c2cccc(NC(=O)Nc3ccccc3)c2O[C@@H]1CN(C)Cc1ccc(Cl)c(Cl)c1 | 101* | / | -2 | -6
O=C(/C=C/c1ccco1)N(Cc1cccc(Cl)c1)C1CCS(=O)(=O)C1 (stereo not drawn) | / | -5 | 0 | 2
COc1cccc(Nc2nc(-c3sc(NC(=O)c4ccccc4)nc3C)cs2)c1 | -2 | 15 | 9.1* | -1
Cc1ccc(-c2csc(N/N=C/c3ccco3)n2)cc1 | 1 | -5 | / | /
CCCNC(=O)Nc1ccc2c(c1)C(=O)N(C)C[C@@H](OC)[C@H](C)CN(Cc1ccccn1)[C@@H](C)CO2 | 2 | / | 5 | 2
Cn1nc(C(=O)NNC(=O)CCOc2ccc(C(C)(C)C)cc2)c2ccccc2c1=O | -1 | -7 | 10* | 2
Cc1ccc(S(=O)(=O)NC2c3cccc4cccc(c34)C2Sc2nc(C)cc(C)n2)cc1 (stereo not drawn) | -2 | -6 | / | /
CCN(CC)S(=O)(=O)c1ccc(/C=C/C(=O)O)cc1 | -1 | / | -2 | 7
CC(=O)c1ccc(NC(=O)C2=CC(c3cccs3)=NS(=O)(=O)N2C)cc1 | 6 | -15 | 3 | -21*
O=C(CN1CCCCC1)Nc1cc(Cl)ccc1Oc1ccccc1 | / | 5 | 2 | -50
COc1cccc(CN(Cc2cccnc2)S(=O)(=O)c2ccc(-n3cnnn3)c(C)c2)c1 | -2 | -6 | -2 | -25*
C[C@@H]1CN([C@@H](C)CO)C(=O)c2cc(-c3cccc(F)c3)cnc2O[C@@H]1CN(C)Cc1cccc(F)c1 | / | / | -6 | 2
CC(C)COCc1ccc(O)c2ncccc12 | / | 0 | 2 | -35*
COc1ccc(CCNC(=O)CSc2cn(Cc3ccccc3)c3ccccc23)cc1OC | 0 | -6 | 5 | 2
CC(C)Cn1c(SCC(=O)N2CCN(S(=O)(=O)c3ccccc3)CC2)nc2ccccc21 | 1 | -5 | / | -32*
Cc1ccc2[nH]c(-c3ccccc3)cc(=O)c2c1 | -3 | -11 | 10* | 5
COc1cccc(NC(=S)NC(=O)c2cncc(Br)c2)c1 | 2 | -5 | 0 | -24*
CCc1ccc(C(C)NC(=S)NCc2ccc(F)cc2)cc1 (stereo not drawn) | 115* | -6 | 0 | -35
CCOC(=O)[C@]12CCC=C1N(Cc1ccccc1)C(=O)[C@H](CC(=O)NCCCCc1ccccc1)C2 | / | -2 | 0 | 0
COc1ccc2oc(C)c(C(=O)c3ccccc3)c2c1 | / | -5 | / | -30*
O=C(Nc1cccnc1)c1ccc(CSc2ccccc2)cc1 | / | -2 | -1 | -3
Cc1c(O)ccc2c(CN3CCN(Cc4ccccc4)CC3)cc(=O)oc12 | -3 | -4 | -1 | -1
Oc1ccc(Cl)cc1CNCc1cccc2ccccc12 | -11 | -10 | 0 | -24*
CCN(CC(=O)Nc1ccc(NC(C)=O)cc1)C(=O)c1ccc(N2CCC(C)CC2)c([N+](=O)[O-])c1 | -1 | -6 | 41* | 1
SMILES | Cneo AK release | CaV13 ICDI inh | CFTR F508del cor | rRNA inh HTS
CNC[C@@H]1OCCCC[C@H](C)Oc2ccc(NC(=O)c3ccncc3)cc2C(=O)N([C@@H](C)CO)C[C@H]1C | / | / | 1 | /
CCn1cc(CCC(=O)NC(C)c2ccccc2)c2ccccc21 (stereo not drawn) | -2 | -5 | / | -8
C[C@@H]1CN([C@H](C)CO)C(=O)Cc2cc(NC(=O)Nc3cccc4ccccc34)ccc2O[C@@H]1CN(C)S(=O)(=O)c1cccs1 | 0 | / | -2 | 1
O=S(=O)(NCCc1ccncc1)c1ccc(Br)cc1 | 0 | -4 | / | /
O=C(/C=C/c1ccccc1)N(Cc1cccc(Cl)c1)C1CCS(=O)(=O)C1 (stereo not drawn) | / | -7 | -2 | -35*
CO[C@@H]1CN(C)C(=O)c2ccc(NC(=O)C3CC3)cc2OC[C@H](C)N(Cc2ccc(F)cc2)C[C@H]1C | 86* | / | 0 | -5
Cc1nc(N)[nH]c(=O)c1CCCNS(=O)(=O)c1ccc([N+](=O)[O-])cc1 | 7 | -5 | 8.1* | 4
O=C(NCc1ccccc1)c1ncn(Cc2ccccc2)c1C(=O)NCc1ccccc1 | -3 | -10 | -1 | -12
C[C@H]1CN([C@@H](C)CO)S(=O)(=O)c2ccc(C#CC3CCCC3)cc2O[C@@H]1CN(C)S(C)(=O)=O | -9 | / | 0 | -11
C[C@@H]1CN([C@H](C)CO)C(=O)c2cc(NC(=O)CCC(F)(F)F)ccc2O[C@@H](C)CCCCO[C@H]1CN(C)S(C)(=O)=O | -4 | / | 2 | 1
O=C(N/N=C/c1ccccc1)C(=O)N/N=C/c1ccccc1 | 2 | -7 | 2 | 16
O=C(C[C@@H]1C=C[C@@H](NC(=O)CN2CCOCC2)[C@@H](CO)O1)NCc1cccc(F)c1 | -2 | / | -1 | 0
COc1ccc([C@@H]2CC=C(C(=O)O)[C@H](c3ccc(C(C)(C)C)cc3)N2S(=O)(=O)c2ccc(C)cc2)cc1OC | -3 | -7 | -4 | -20*
O=C(Nc1ccccc1C(=O)NCCCN1CCOCC1)c1ccc(F)cc1F | -2 | / | -2 | 3
COc1ccc(S(=O)(=O)Nc2ccc3c(c2)C(=O)N([C@H](C)CO)C[C@@H](C)[C@H](CN(C)C)O3)cc1 | 2 | / | 2 | 2
CCCNC(=O)N(C)C[C@H]1Oc2cc(C#Cc3ccccn3)ccc2S(=O)(=O)N([C@@H](C)CO)C[C@H]1C | 0 | / | -2 | -5
Brc1ccc(-c2csc(N/N=C/c3ccco3)n2)cc1 | 0 | -5 | -2 | -38*
C[C@H](CO)N1C[C@H](C)[C@H](CN(C)C(=O)Nc2cccc3ccccc23)Oc2ccc(NC(=O)C3CC3)cc2CC1=O | / | / | 2 | 4
COCC(=O)N1C[C@@H]2[C@H](c3ccccc31)[C@H](CO)N2Cc1ccc(OC)cc1 | 63 | / | 10* | 4
CC(C)C(=O)Nc1nnc(NC(=S)Nc2ccccc2)s1 | -5 | -7 | 7 | -34*
C[C@H](CO)N1C[C@H](C)[C@@H](CN(C)C(=O)Nc2ccc(C(F)(F)F)cc2)Oc2ccc(NC(=O)C3CC3)cc2CC1=O | 2 | / | -2 | 3
COc1ccc(-c2nc3ccc(C)cn3c2CC2CCCCC2)cc1OC | 17 | -6 | 2 | -29*
Cc1ccc(Cn2nnc3c(=O)n(CC(=O)N4CCN(c5ccccc5)CC4)cnc32)cc1 | 0 | -7 | 0 | -25*
Cc1ccc(NS(=O)(=O)c2ccc3c(c2)NC(=O)CCS3)c(C)c1 | 0 | -1 | 0 | -33*
CCN(CC(=O)NC(C)(C)C)Cc1nc2c(Br)cc(Br)cc2c(=O)[nH]1 | / | -12 | 0 | -29*
O=C(Cc1ccccc1)N[C@H]1C=C[C@@H](CC(=O)N2CCOCC2)O[C@@H]1CO | 95* | / | -2 | 3
Cc1noc(C)c1NC(=O)N(C)C[C@H]1Oc2ccc(NC(=O)C3CC3)cc2CC(=O)N([C@H](C)CO)C[C@H]1C | -2 | / | -3 | 2
